This note sets out measurements from ChEMBL document CHEMBL2016553, “Design and synthesis of 3-(4,5,6,7-tetrahydro-3H-imidazo[4,5-c]pyridin-2-yl)-1H-quinolin-2-ones as VEGFR-2 kinase inhibitors” (Bioorg Med Chem Lett, 2012).

Series [1] addresses T1, Vascular endothelial growth factor receptor 2 (Homo sapiens, UniProt P35968). As to the kind of experiment: Inhibition of VEGFR-2 kinase. An outline of the steps: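 HTRF KinEASE assay with recombinant VEGFR-2 kinase domain. Enzyme, ATP and substrate levels were optimised per kit. TR-FRET signal read after detection reagents. IC50 from dose–response curves.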
The target of series [2] is T1, Vascular endothelial growth factor receptor 2. The series is described as follows: Inhibition of recombinant VEGFR-2 kinase domain by homogeneous time-resolved fluorescence assay.
The nature of series [3]: Metabolic stability in human liver microsomes assessed as compound remaining at 10 uM after 30 mins by LC/MS/MS method. It is filed as ADME, Microsome. To be noted: read-out: Stability.
For a further series, the target named is CYP2D6 (Homo sapiens, UniProt P10635). The series is described as follows: Inhibition of recombinant human CYP2D6 assessed as remaining activity at 10 uM after 20 mins by fluorescence assay. It counts as ADME. To be noted: read-out: Activity.
Another series has as its target CYP3A4 (Homo sapiens, UniProt P08684). As to the kind of experiment: Inhibition of recombinant human CYP3A4 assessed as remaining activity at 10 uM after 20 mins by fluorescence assay. It is filed as ADME. To be noted: read-out: Activity.
In the next series the target is CYP2C19 (Homo sapiens, UniProt P33261). The series is described as follows: Inhibition of recombinant human CYP2C19 assessed as remaining activity at 10 uM after 20 mins by fluorescence assay. It is filed as ADME. To be noted: read-out: Activity.
The next series concerns the target CYP2C9 (Homo sapiens, UniProt P11712). As to the kind of experiment: Inhibition of recombinant human CYP2C9 assessed as remaining activity at 10 uM after 20 mins by fluorescence assay. It is filed as ADME. The conditions noted are these: read-out: Activity.
The next series addresses T2, CYP1A2 (Homo sapiens, UniProt P05177).
T2 sequence (P05177 whole entry): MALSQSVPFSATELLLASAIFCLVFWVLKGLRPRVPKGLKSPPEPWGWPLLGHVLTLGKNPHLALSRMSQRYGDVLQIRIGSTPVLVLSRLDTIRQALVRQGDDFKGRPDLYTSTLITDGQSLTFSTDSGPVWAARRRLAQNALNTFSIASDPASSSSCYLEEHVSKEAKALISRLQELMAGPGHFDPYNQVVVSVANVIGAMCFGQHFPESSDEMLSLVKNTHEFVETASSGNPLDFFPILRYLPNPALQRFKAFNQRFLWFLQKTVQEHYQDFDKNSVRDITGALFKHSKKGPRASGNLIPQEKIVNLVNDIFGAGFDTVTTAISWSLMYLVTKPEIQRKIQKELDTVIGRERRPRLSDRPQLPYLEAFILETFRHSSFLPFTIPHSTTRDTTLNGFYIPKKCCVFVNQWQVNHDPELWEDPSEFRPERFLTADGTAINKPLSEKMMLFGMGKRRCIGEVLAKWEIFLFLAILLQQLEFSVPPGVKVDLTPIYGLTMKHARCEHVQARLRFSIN
The series is described as follows: Inhibition of recombinant human CYP1A2 assessed as remaining activity at 10 uM after 20 mins by fluorescence assay. It is filed as ADME. The conditions noted are these: read-out: Activity.

Series [4] deals with HUVEC. As to the kind of experiment: Antiangiogenic activity in HUVEC assessed as tube formation at 1 uM after 16 to 18 hrs by microscopy relative to control. It counts as functional, Homo sapiens. An outline of the steps:
(§1)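 Pooled HUVECs seeded at 40,000/well on wells coated with a 1:1 mix of Matrigel (10 mg/mL) and EBM-2/EGM-2 medium, coating set 1 h at 37 °C. Cells incubated 16–18 h, then fixed. Tube formation imaged by camera and quantified by image analysis.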

Series [5] deals with HUVEC. As to the kind of experiment: Antiproliferative activity against Vegf-stimulated HUVEC at 10 uM after 24 hrs by WST-1 assay relative to control. It is filed as functional, Homo sapiens. An outline of the steps:
(§2)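 Pooled HUVECs grown in 1:1 EBM-2 with EGM-2 supplements, used at passage eight or lower. Seeded at 10,000 cells/well on collagen type I-coated plates. After 24 h, treated 24 h with rhVEGF (20 ng/mL) plus compound. Proliferation read by Premix WST-1 assay.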

The subject of series [6] is HUVEC. The series is described as follows: Antiproliferative activity against Vegf-stimulated HUVEC at 0.1 uM after 24 hrs by WST-1 assay relative to control. It is filed as functional, Homo sapiens. In outline:
as §2

For series [7], the system named is HUVEC. The series is described as follows: Antiangiogenic activity in HUVEC assessed as tube formation at 10 uM after 16 to 18 hrs by microscopy relative to control. It is filed as functional, Homo sapiens. In outline: as §1
Series [8] relates to HUVEC. As to the kind of experiment: Antiproliferative activity against Vegf-stimulated HUVEC at 1 uM after 24 hrs by WST-1 assay relative to control. It counts as functional, Homo sapiens. In outline: as §2
Series [9] in a line: Metabolic stability in human liver microsomes assessed as compound remaining at 2 uM after 30 mins by LC/MS/MS method. It is filed as ADME, Microsome. To be noted: read-out: Stability. In outline:
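Human liver microsomes (0.5 mg/ml) in 100 mM potassium phosphate pH 7.4, test compound final 2 µM. Pre-incubated 5 min at 37 °C, then started with NADPH regenerating solution. Stopped at a single 30 min point with 3 volumes ice-cold acetonitrile containing imipramine (80 ng/ml) as internal standard. Samples vortexed, centrifuged and analysed by LC/MS/MS.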

Each structure is given as a SMILES string. pIC50: −log10 of the molar value.

Sequence of CYP3A4 (P08684 whole entry): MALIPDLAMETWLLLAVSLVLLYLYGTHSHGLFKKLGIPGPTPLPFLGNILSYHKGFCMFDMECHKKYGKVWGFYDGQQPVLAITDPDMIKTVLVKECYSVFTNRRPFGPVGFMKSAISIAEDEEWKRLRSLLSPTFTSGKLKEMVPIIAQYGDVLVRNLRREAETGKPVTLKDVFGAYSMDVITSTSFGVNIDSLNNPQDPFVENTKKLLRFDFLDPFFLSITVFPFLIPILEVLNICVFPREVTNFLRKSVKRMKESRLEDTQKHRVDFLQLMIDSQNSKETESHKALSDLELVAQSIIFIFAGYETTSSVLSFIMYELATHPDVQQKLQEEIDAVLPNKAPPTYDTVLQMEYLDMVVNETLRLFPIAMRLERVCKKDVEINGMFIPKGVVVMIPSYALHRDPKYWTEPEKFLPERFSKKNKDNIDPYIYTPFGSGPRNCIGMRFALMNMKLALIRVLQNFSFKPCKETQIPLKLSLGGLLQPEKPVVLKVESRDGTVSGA
Sequence of CYP2C19 (P33261 whole entry): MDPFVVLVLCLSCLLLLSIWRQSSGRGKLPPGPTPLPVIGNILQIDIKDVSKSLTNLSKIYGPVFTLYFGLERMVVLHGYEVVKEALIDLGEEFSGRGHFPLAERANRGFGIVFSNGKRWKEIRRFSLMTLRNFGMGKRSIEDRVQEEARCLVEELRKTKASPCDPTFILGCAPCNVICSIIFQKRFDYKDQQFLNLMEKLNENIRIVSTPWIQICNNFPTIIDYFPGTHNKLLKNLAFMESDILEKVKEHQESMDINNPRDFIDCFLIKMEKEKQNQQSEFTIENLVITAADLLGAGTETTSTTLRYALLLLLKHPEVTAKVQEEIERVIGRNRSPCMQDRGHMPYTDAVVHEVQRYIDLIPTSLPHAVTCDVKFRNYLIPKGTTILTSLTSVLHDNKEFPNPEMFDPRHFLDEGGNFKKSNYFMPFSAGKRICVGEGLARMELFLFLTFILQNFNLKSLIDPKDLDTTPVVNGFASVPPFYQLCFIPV
Sequence of CYP2D6 (P10635 whole entry): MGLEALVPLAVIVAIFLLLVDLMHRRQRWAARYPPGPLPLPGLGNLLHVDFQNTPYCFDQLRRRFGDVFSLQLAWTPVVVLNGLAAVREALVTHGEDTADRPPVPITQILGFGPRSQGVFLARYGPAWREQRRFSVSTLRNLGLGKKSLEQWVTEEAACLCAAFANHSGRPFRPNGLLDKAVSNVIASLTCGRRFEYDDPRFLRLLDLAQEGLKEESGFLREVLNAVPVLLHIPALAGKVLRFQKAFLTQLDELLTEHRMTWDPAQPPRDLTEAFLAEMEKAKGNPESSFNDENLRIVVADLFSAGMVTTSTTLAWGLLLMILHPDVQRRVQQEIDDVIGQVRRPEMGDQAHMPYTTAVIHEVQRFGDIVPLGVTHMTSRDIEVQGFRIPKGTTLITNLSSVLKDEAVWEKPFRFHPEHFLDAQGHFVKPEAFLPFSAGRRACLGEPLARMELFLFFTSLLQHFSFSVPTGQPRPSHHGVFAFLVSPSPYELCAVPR
T1 sequence (P35968 whole entry, the tested form may be a part): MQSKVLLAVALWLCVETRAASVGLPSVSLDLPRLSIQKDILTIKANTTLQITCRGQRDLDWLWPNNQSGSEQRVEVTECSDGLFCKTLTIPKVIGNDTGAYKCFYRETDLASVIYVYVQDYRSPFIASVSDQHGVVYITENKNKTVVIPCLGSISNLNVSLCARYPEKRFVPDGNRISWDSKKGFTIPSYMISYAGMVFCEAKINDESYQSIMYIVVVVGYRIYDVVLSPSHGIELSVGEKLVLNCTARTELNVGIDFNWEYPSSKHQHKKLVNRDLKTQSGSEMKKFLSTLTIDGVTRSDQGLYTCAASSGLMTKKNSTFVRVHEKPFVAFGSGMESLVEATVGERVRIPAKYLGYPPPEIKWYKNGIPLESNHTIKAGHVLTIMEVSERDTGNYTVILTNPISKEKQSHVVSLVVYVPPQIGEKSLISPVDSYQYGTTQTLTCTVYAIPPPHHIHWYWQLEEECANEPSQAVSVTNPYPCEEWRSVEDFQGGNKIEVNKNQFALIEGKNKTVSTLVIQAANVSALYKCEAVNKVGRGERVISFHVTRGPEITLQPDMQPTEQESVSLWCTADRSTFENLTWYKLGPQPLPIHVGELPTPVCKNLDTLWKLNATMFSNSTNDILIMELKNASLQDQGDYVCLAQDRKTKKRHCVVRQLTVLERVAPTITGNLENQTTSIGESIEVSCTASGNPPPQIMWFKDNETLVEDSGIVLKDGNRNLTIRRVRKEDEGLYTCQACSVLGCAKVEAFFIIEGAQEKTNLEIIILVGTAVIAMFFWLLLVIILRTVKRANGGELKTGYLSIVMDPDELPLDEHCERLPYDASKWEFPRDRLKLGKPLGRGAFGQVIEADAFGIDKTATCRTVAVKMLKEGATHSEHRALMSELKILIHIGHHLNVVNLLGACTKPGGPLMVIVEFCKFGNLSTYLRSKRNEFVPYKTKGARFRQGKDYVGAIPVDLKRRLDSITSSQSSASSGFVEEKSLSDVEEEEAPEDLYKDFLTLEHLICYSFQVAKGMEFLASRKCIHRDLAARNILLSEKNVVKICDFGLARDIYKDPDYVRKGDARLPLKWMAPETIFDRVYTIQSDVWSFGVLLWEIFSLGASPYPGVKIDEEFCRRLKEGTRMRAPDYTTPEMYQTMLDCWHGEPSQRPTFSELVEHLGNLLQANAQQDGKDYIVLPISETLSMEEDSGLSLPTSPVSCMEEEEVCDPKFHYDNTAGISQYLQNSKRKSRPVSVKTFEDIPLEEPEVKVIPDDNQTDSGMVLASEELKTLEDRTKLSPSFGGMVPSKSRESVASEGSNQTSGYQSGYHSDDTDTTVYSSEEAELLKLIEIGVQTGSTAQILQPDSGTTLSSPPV
Sequence of CYP2C9 (P11712 whole entry): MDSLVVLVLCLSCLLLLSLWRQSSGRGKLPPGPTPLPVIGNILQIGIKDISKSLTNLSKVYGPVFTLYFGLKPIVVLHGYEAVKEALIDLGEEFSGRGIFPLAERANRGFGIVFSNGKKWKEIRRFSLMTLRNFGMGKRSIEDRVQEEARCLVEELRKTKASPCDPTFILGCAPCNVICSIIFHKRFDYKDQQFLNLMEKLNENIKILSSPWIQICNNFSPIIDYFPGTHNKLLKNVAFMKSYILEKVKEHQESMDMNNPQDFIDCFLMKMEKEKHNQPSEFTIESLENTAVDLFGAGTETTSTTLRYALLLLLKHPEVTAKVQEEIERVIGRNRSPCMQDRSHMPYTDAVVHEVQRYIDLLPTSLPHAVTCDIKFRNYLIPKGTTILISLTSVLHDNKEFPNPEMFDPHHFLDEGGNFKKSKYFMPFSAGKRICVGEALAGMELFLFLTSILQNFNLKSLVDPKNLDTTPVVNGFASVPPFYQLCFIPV

As for `CN1CCc2nc(-c3cc4ccccc4[nH]c3=O)[nH]c2C1`, the pIC50 in series [1] and in [2] was 6.00 each time. Regarding `O=c1[nH]c2ccccc2cc1-c1nc2c([nH]1)CN(Cc1ccccc1)CC2`, the pIC50 in [2] is 5.22. Same read-out and setting: next, `O=C(OCc1ccccc1)N1CCc2nc(-c3cc4ccccc4[nH]c3=O)[nH]c2C1`: 6.22; `O=c1[nH]c2ccccc2cc1-c1nc2c([nH]1)CN(C1CCNCC1)CC2`: 5.30; `O=C(c1cccnc1)N1CCc2nc(-c3cc4ccccc4[nH]c3=O)[nH]c2C1`: 6.70.

Consider `O=C(c1cccnc1)N1CCc2nc(-c3cc4c(F)cccc4[nH]c3=O)[nH]c2C1`, for which, in series [2], the pIC50 was 6.22. `O=C(c1cccnc1)N1CCc2nc(-c3cc4cc(F)ccc4[nH]c3=O)[nH]c2C1`: the remaining at 0.5 h, 10 µM in series [3] was 96%. Besides, the activity at 20 min, 10 µM on CYP2D6 turned out to be 67%; at CYP3A4, 83%; on CYP2C19, 92%; at CYP2C9, 99%; at CYP1A2, 86%. Besides, in [2], the pIC50 was 9.00. As for `O=C(c1ccncc1)N1CCc2nc(-c3cc4ccccc4[nH]c3=O)[nH]c2C1`, the pIC50 in series [2] is 6.70.

On to `O=C(c1ccncc1)N1CCc2nc(-c3cc4c(F)cccc4[nH]c3=O)[nH]c2C1`, for which the pIC50 in series [2] is 6.10. In the case of `O=C(c1ccncc1)N1CCc2nc(-c3cc4cc(F)ccc4[nH]c3=O)[nH]c2C1`, the Activity in the series on HUVEC [4] was determined as 93%; with HUVEC [5] it was 71%; with HUVEC [6] it was 120%; in the series with HUVEC [7], 62%; in the series with HUVEC [8], 72%. Besides, the remaining at 0.5 h, 10 µM in [3] is 99%. In addition, the activity at 20 min, 10 µM at CYP2D6 turned out to be 90%; on CYP3A4, 89%; at CYP2C19, 77%; at CYP2C9, 53%; on CYP1A2, 96%. For the same molecule, the pIC50 in series [2] was 9.52. Turning to `O=C(c1ccc(CN2CCCCC2)cc1)N1CCc2nc(-c3cc4ccccc4[nH]c3=O)[nH]c2C1`, the pIC50 in series [2] was 8.89.

With `O=C(c1ccc(CN2CCCCC2)cc1)N1CCc2nc(-c3cc4cc(F)ccc4[nH]c3=O)[nH]c2C1`, the Activity in the series on HUVEC [4] stood at 102%; with HUVEC [5] it was 79%; in the series on HUVEC [6], 92.3%; in the series on HUVEC [7], 99%; with HUVEC [8], 82%. Moreover, the activity at 20 min, 10 µM on CYP2D6 was 100%; at CYP3A4, 16%; at CYP2C19, 100%; at CYP2C9 it was 94%; on CYP1A2, 89%. In addition, the pIC50 in [2] is 8.31. In [9], the remaining at 0.5 h, 2 µM is 92%.

Turning to `CCN(CC)CC(=O)N1CCc2nc(-c3cc4ccccc4[nH]c3=O)[nH]c2C1`, the pIC50 in series [2] is 6.52. Same read-out and setting: next, `O=C(CN1CCOCC1)N1CCc2nc(-c3cc4ccccc4[nH]c3=O)[nH]c2C1`: 6.52; `O=C(CN1CCOCC1)N1CCc2nc(-c3cc4c(F)cccc4[nH]c3=O)[nH]c2C1`: 5.96; `O=C(CN1CCOCC1)N1CCc2nc(-c3cc4cc(F)ccc4[nH]c3=O)[nH]c2C1`: 8.37. For `O=C(CN1CCOCC1)N1CCc2nc(-c3cc4cc(Cl)ccc4[nH]c3=O)[nH]c2C1`, the pIC50 in series [2] is 7.46.

In the case of `COc1ccc2[nH]c(=O)c(-c3nc4c([nH]3)CN(C(=O)CN3CCOCC3)CC4)cc2c1`, the pIC50 in series [2] was 6.12. For `CN1CCN(CC(=O)N2CCc3nc(-c4cc5ccccc5[nH]c4=O)[nH]c3C2)CC1`, in series [2], the pIC50 is 6.52. Take `CN1CCN(CC(=O)N2CCc3nc(-c4cc5c(F)cccc5[nH]c4=O)[nH]c3C2)CC1`: the pIC50 in [2] is 5.98. Same read-out and setting: next, `CN1CCN(CC(=O)N2CCc3nc(-c4cc5cc(F)ccc5[nH]c4=O)[nH]c3C2)CC1`: 7.89; `CN1CCN(CC(=O)N2CCc3nc(-c4cc5cc(Cl)ccc5[nH]c4=O)[nH]c3C2)CC1`: 7.72; `COc1ccc2[nH]c(=O)c(-c3nc4c([nH]3)CN(C(=O)CN3CCN(C)CC3)CC4)cc2c1`: 5.96. Still for that read-out and setting: as for `O=C(CN1CCCCC1)N1CCc2nc(-c3cc4ccccc4[nH]c3=O)[nH]c2C1`, the figure is 7.80; as for `O=C(CN1CCCCC1)N1CCc2nc(-c3cc4c(F)cccc4[nH]c3=O)[nH]c2C1`, 6.13. For `O=C(CN1CCCCC1)N1CCc2nc(-c3cc4cc(F)ccc4[nH]c3=O)[nH]c2C1`, the pIC50 in series [2] was 8.10. On the same count and under the same terms, next, `O=C(CN1CCCCC1)N1CCc2nc(-c3cc4cc(Cl)ccc4[nH]c3=O)[nH]c2C1`: 7.66; `COc1ccc2[nH]c(=O)c(-c3nc4c([nH]3)CN(C(=O)CN3CCCCC3)CC4)cc2c1`: 6.55. As to `O=C(CN1CCCC1)N1CCc2nc(-c3cc4ccccc4[nH]c3=O)[nH]c2C1`, the pIC50 in [2] is 6.40. On the same count and under the same terms, next, `O=C(Cc1ccccn1)N1CCc2nc(-c3cc4ccccc4[nH]c3=O)[nH]c2C1`: 8.89.

Consider `O=C(Cc1ccccn1)N1CCc2nc(-c3cc4cc(F)ccc4[nH]c3=O)[nH]c2C1`, for which the pIC50 in [2] is 9.15. Consider `O=C(Cc1ccncc1)N1CCc2nc(-c3cc4ccccc4[nH]c3=O)[nH]c2C1`, for which the pIC50 in series [2] was 8.17. In the case of `O=C(Cc1ccncc1)N1CCc2nc(-c3cc4cc(F)ccc4[nH]c3=O)[nH]c2C1`, in series [3], the remaining at 0.5 h, 10 µM is 93%. The activity at 20 min, 10 µM at CYP2D6 amounted to 21%; at CYP3A4, 33%; on CYP2C19, 35%; at CYP2C9, 28%; on CYP1A2, 58%. Besides, the pIC50 in [2] was 8.07. For `O=C(Cc1ccncc1)N1CCc2nc(-c3cc4cc(Cl)ccc4[nH]c3=O)[nH]c2C1`, the pIC50 in series [2] is 9.30. As for `Cc1cccc(NC(=O)N2CCc3nc(-c4cc5ccccc5[nH]c4=O)[nH]c3C2)c1`, the pIC50 in series [2] was 8.68.

Turning to `COc1ccc(NC(=O)N2CCc3nc(-c4cc5ccccc5[nH]c4=O)[nH]c3C2)cc1`, the pIC50 in [2] is 7.34.
